Data reported in ChEMBL document CHEMBL4665633, “Cereblon versus VHL: Hijacking E3 ligases against each other using PROTACs” (Bioorg Med Chem, 2019).
Activity calls are given as the source filed them. The calls are words filed in the database; no cut-off is given here.

Columns and labels:
Type in all cases: cell-based
[1] = molecular target: T1, Protein cereblon/von Hippel-Lindau disease tumor suppressor (Homo sapiens, UniProt P40337+Q96SW2); test: Protac activity at VHL/CRBN in HEK293 cells assessed as pVHL30 protein abundance at 1 uM after 24 hrs by Western blot analysis relative to DMSO
Summary of the method: (§1)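 HEK293 cells (DMEM, 10% FBS, penicillin/streptomycin, L-glutamine; 37 °C, 5% CO2; ≤30 passages) seeded at 1 × 10⁶ per well overnight, then treated with compound at 0.1% v/v final DMSO. Cells were lysed in RIPA with protease inhibitors and benzonase, then clarified. Equal Bradford-quantified protein was immunoblotted for CRBN/VHL. Bands were normalised to β-tubulin and expressed as % of mean 0.1% DMSO vehicle.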
Target sequence in this assay (P40337 whole entry, looked up): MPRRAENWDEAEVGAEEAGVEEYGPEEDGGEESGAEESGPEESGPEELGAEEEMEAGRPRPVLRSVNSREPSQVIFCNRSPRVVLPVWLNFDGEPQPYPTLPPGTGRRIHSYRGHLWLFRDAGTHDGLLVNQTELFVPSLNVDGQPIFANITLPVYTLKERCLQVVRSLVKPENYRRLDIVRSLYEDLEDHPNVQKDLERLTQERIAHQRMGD
Target sequence in this assay (Q96SW2 whole entry, looked up): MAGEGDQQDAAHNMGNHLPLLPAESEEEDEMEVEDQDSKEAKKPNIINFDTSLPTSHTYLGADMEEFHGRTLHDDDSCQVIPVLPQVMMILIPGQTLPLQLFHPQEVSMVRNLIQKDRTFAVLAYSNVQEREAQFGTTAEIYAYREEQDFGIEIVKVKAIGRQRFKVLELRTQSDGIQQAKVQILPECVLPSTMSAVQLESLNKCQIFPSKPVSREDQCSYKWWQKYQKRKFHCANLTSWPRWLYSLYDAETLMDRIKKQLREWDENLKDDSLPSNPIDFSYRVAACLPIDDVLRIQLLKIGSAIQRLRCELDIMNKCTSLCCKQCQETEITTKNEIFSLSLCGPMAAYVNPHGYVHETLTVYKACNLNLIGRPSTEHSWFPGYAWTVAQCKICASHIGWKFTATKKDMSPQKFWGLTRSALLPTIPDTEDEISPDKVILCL

[2] = molecular target: T1, Protein cereblon/von Hippel-Lindau disease tumor suppressor; test: Protac activity at VHL/CRBN in human HeLa cells assessed as hook effect at > 1 uM
Target sequence in this assay (P40337 whole entry, looked up): as the sequence (P40337 whole entry, looked up) above
Target sequence in this assay (Q96SW2 whole entry, looked up): as the sequence (Q96SW2 whole entry, looked up) above

[3] = molecular target: T1, Protein cereblon/von Hippel-Lindau disease tumor suppressor; test: Protac activity at VHL/CRBN in HEK293 cells assessed as CRBN protein abundance at 1 uM after 2 hrs by Western blot analysis relative to DMSO; summary of the method: as §1
Target sequence in this assay (P40337 whole entry, looked up): as the sequence (P40337 whole entry, looked up) above
Target sequence in this assay (Q96SW2 whole entry, looked up): as the sequence (Q96SW2 whole entry, looked up) above

[4] = molecular target: T1, Protein cereblon/von Hippel-Lindau disease tumor suppressor; test: Protac activity at VHL/CRBN in human HeLa cells assessed as pVHL30 protein abundance at 10000 nM after 4 hrs by Western blot analysis relative to DMSO
Summary of the method: (§2)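 HeLa cells (5 × 10⁵, DMEM + 10% FBS, 37 °C, 5% CO₂, ≤30 passages) seeded overnight, then treated 4 h with compound at single or graded concentrations (0.1% v/v DMSO final). RIPA lysates equalised by Bradford; SDS-PAGE and anti-CRBN/anti-VHL immunoblots; bands normalised to β-tubulin and expressed as % of mean DMSO vehicle. DC₅₀ from fit of band intensity versus log[concentration].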
Target sequence in this assay (P40337 whole entry, looked up): as the sequence (P40337 whole entry, looked up) above
Target sequence in this assay (Q96SW2 whole entry, looked up): as the sequence (Q96SW2 whole entry, looked up) above

[5] = molecular target: T1, Protein cereblon/von Hippel-Lindau disease tumor suppressor; test: Protac activity at VHL/CRBN in human HeLa cells assessed as pVHL30 protein abundance at 1 uM after 12 hrs by Western blot analysis relative to DMSO
Summary of the method: (§3)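 HeLa cells seeded overnight, then exposed to 1 µM compound (0.1% v/v DMSO final) over a time course. Cells were DPBS-washed and RIPA-lysed with protease inhibitors and benzonase; equal protein was loaded. Immunoblots for CRBN and VHL isoforms were quantified against β-tubulin and reported relative to the averaged 0.1% DMSO vehicle.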
Target sequence in this assay (P40337 whole entry, looked up): as the sequence (P40337 whole entry, looked up) above
Target sequence in this assay (Q96SW2 whole entry, looked up): as the sequence (Q96SW2 whole entry, looked up) above

[6] = molecular target: T1, Protein cereblon/von Hippel-Lindau disease tumor suppressor; test: Protac activity at VHL/CRBN in HEK293 cells assessed as pVHL19 protein abundance at 500 nM after 4 hrs by Western blot analysis relative to DMSO; summary of the method: as §1
Target sequence in this assay (P40337 whole entry, looked up): as the sequence (P40337 whole entry, looked up) above
Target sequence in this assay (Q96SW2 whole entry, looked up): as the sequence (Q96SW2 whole entry, looked up) above

[7] = molecular target: T1, Protein cereblon/von Hippel-Lindau disease tumor suppressor; test: Protac activity at VHL/CRBN in HEK293 cells assessed as pVHL30 protein abundance at 1 uM after 2 hrs by Western blot analysis relative to DMSO; summary of the method: as §1
[8] = molecular target: T1, Protein cereblon/von Hippel-Lindau disease tumor suppressor; test: Protac activity at VHL/CRBN in human HeLa cells assessed as pVHL19 protein abundance at 10 nM after 4 hrs by Western blot analysis relative to DMSO; summary of the method: as §2
[9] = molecular target: T1, Protein cereblon/von Hippel-Lindau disease tumor suppressor; test: Protac activity at VHL/CRBN in HEK293 cells assessed as CRBN protein abundance at 500 nM after 4 hrs by Western blot analysis relative to DMSO; summary of the method: as §1
[10] = molecular target: T1, Protein cereblon/von Hippel-Lindau disease tumor suppressor; test: Protac activity at VHL/CRBN in human HeLa cells assessed as CRBN protein abundance at 10 nM after 4 hrs by Western blot analysis relative to DMSO; summary of the method: as §2
[11] = molecular target: T1, Protein cereblon/von Hippel-Lindau disease tumor suppressor; test: Protac activity at VHL/CRBN in HEK293 cells assessed as pVHL30 protein abundance at 1000 nM after 4 hrs by Western blot analysis relative to DMSO; summary of the method: as §1
[12] = molecular target: T1, Protein cereblon/von Hippel-Lindau disease tumor suppressor; test: Protac activity at VHL/CRBN in HEK293 cells assessed as pVHL19 protein abundance at 50 nM after 4 hrs by Western blot analysis relative to DMSO; summary of the method: as §1
[13] = molecular target: T1, Protein cereblon/von Hippel-Lindau disease tumor suppressor; test: Protac activity at VHL/CRBN in human HeLa cells assessed as pVHL30 protein abundance at 1 uM after 1 hr by Western blot analysis relative to DMSO; summary of the method: as §3
[14] = molecular target: T1, Protein cereblon/von Hippel-Lindau disease tumor suppressor; test: Protac activity at VHL/CRBN in human HeLa cells assessed as CRBN protein abundance at 100 nM after 4 hrs by Western blot analysis relative to DMSO; summary of the method: as §2
[15] = molecular target: T1, Protein cereblon/von Hippel-Lindau disease tumor suppressor; test: Protac activity at VHL/CRBN in human HeLa cells assessed as pVHL19 protein abundance at 1 uM after 1 hr by Western blot analysis relative to DMSO; summary of the method: as §3
[16] = molecular target: T1, Protein cereblon/von Hippel-Lindau disease tumor suppressor; test: Protac activity at VHL/CRBN in HEK293 cells assessed as pVHL19 protein abundance at 1 uM after 1 hr by Western blot analysis relative to DMSO; summary of the method: as §1
[17] = molecular target: T1, Protein cereblon/von Hippel-Lindau disease tumor suppressor; test: Protac activity at VHL/CRBN in human HeLa cells assessed as CRBN protein abundance at 10000 nM after 4 hrs by Western blot analysis relative to DMSO; summary of the method: as §2
[18] = molecular target: T1, Protein cereblon/von Hippel-Lindau disease tumor suppressor; test: Protac activity at VHL/CRBN in human HeLa cells assessed as CRBN protein abundance at 1 uM after 12 hrs by Western blot analysis relative to DMSO; summary of the method: as §3
[19] = molecular target: T1, Protein cereblon/von Hippel-Lindau disease tumor suppressor; test: Protac activity at VHL/CRBN in HEK293 cells assessed as induction of CRBN protein degradation after 4 hrs by Western blot analysis
Summary of the method: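 HEK293 cells seeded at 1 × 10⁶ per well overnight, exposed 4 h to a compound concentration series (0.1% v/v final DMSO), lysed in RIPA, and immunoblotted on equal Bradford-quantified protein. CRBN bands were normalised to β-tubulin and expressed relative to mean DMSO vehicle. DC50 was estimated by fitting band intensity against log[concentration].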
Target sequence in this assay (P40337 whole entry): as the sequence (P40337 whole entry, looked up) above
Target sequence in this assay (Q96SW2 whole entry): as the sequence (Q96SW2 whole entry, looked up) above

[20] = molecular target: T1, Protein cereblon/von Hippel-Lindau disease tumor suppressor; test: Protac activity at VHL/CRBN in human HeLa cells assessed as pVHL30 protein abundance at 100 nM after 4 hrs by Western blot analysis relative to DMSO; summary of the method: as §2
[21] = molecular target: T1, Protein cereblon/von Hippel-Lindau disease tumor suppressor; test: Protac activity at VHL/CRBN in human HeLa cells assessed as pVHL30 protein abundance at 500 nM after 4 hrs by Western blot analysis relative to DMSO; summary of the method: as §2
[22] = molecular target: T1, Protein cereblon/von Hippel-Lindau disease tumor suppressor; test: Protac activity at VHL/CRBN in human HeLa cells assessed as pVHL19 protein abundance at 50 nM after 4 hrs by Western blot analysis relative to DMSO; summary of the method: as §2
[23] = molecular target: T1, Protein cereblon/von Hippel-Lindau disease tumor suppressor; test: Protac activity at VHL/CRBN in HEK293 cells assessed as CRBN protein abundance at 10000 nM after 4 hrs by Western blot analysis relative to DMSO; summary of the method: as §1
[24] = molecular target: T1, Protein cereblon/von Hippel-Lindau disease tumor suppressor; test: Protac activity at VHL/CRBN in human HeLa cells assessed as pVHL19 protein abundance at 1 uM after 2 hrs by Western blot analysis relative to DMSO; summary of the method: as §3
[25] = molecular target: T1, Protein cereblon/von Hippel-Lindau disease tumor suppressor; test: Protac activity at VHL/CRBN in HEK293 cells assessed as pVHL30 protein abundance at 10 nM after 4 hrs by Western blot analysis relative to DMSO; summary of the method: as §1
[26] = molecular target: T1, Protein cereblon/von Hippel-Lindau disease tumor suppressor; test: Protac activity at VHL/CRBN in human HeLa cells assessed as CRBN protein abundance at 50 nM after 4 hrs by Western blot analysis relative to DMSO; summary of the method: as §2
[27] = molecular target: T1, Protein cereblon/von Hippel-Lindau disease tumor suppressor; test: Protac activity at VHL/CRBN in human HeLa cells assessed as CRBN protein abundance at 1 uM after 4 hrs by Western blot analysis relative to DMSO; summary of the method: as §3
[28] = molecular target: T1, Protein cereblon/von Hippel-Lindau disease tumor suppressor; test: Protac activity at VHL/CRBN in HEK293 cells assessed as pVHL30 protein abundance at 50 nM after 4 hrs by Western blot analysis relative to DMSO; summary of the method: as §1

What does the source list for `Cc1ncsc1-c1ccc(CNC(=O)[C@@H]2C[C@@H](O)CN2C(=O)[C@@H](NC(=O)COCCCCCOCCOCCCCCOCC(=O)NCCNc2cccc3c2C(=O)N(C2CCC(=O)NC2=O)C3=O)C(C)(C)C)cc1` (stereo partly drawn)?
Activity [1]: 101%; Activity [2]: Active; Activity [3]: 9%; Activity [4]: 142%; Activity [5]: 93%; Activity [6]: 113%; Activity [7]: 87%; Activity [8]: 95%; Activity [9]: 27%; Activity [10]: 81%; Activity [11]: 127%; Activity [12]: 111%; Activity [13]: 100%; Activity [14]: 70%; Activity [15]: 100%; Activity [16]: 98%; Activity [17]: 86%; Activity [18]: 12%; DC50 [19]: 0.23 µM; Activity [20]: 101%; Activity [21]: 83%; Activity [22]: 95%; Activity [23]: 66%; Activity [24]: 95%; Activity [25]: 135%; Activity [26]: 72%; Activity [27]: 19%; Activity [28]: 133%
